Screening results as filed in PubChem BioAssay.
The list is not random: actives were taken first. Their share in the collection is about 1.8%.
M4 ag = agonists of human muscarinic M4 receptor (CHRM4). P08173. CHO-K1 hM4/Gqi5, Fluo-8 calcium fluorescence; vehicle 0%, full acetylcholine response 100%. activation, % at 3 µM. 0.14% of 360,000 active. AID 624127;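 active means activation above the run mean over all test wells plus 3 SD, cut at about 32% in these data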;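 further: peak over basal fluorescence ratio per well then scaled between controls; 0% = DMSO wells and 100% = acetylcholine at EC100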
Target sequence (P08173 whole entry, looked up): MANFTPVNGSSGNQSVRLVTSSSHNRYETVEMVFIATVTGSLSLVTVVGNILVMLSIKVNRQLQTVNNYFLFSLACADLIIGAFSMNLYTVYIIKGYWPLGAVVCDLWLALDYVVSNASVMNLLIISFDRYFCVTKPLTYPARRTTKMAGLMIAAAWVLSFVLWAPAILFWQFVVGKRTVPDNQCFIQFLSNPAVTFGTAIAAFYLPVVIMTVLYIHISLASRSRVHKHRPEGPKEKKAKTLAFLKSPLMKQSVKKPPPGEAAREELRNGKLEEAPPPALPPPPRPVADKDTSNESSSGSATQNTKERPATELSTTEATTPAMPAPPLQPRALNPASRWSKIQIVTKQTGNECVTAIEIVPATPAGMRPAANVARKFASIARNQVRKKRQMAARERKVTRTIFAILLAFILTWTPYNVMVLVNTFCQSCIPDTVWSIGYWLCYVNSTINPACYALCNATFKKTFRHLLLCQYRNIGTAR
M4 antag = antagonists of human muscarinic M4 receptor (CHRM4); P08173; CHO-hM4 cells, ACh EC80, Fluo-8 calcium fluorescence; inhibition, % at 3 µM; 0.73% of 360,000 active;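 active means inhibition above its plate's cutoff, the mean inhibition of sample wells plus 3 SD, cut at about 27% in these data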;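 further: 0% = acetylcholine EC80 with DMSO and 100% = DMSO without agonist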
M4 PAM = potentiates acetylcholine response at human M4 receptor; CHO-K1 hM4/Gqi5, Fluo-8 calcium fluorescence, ACh EC20; 0% = ACh EC20, 100% = maximal ACh; AID 624126; P08173; 0.4% of 360,000 active; activation, % at 3 µM;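 active means activation above its plate's cutoff, the mean activation of sample wells plus 3 SD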
CHRM5 agonist = agonists of human muscarinic M5 receptor (CHRM5); CHO-K1 hM5 cells, Fluo-8 calcium fluorescence; 0% DMSO wells, 100% maximal acetylcholine response; AID 624037; P08912; 0.19% of 360,000 active; activation, % at 3 µM;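 active means activation above the run's mean over test compounds plus 3 SD, cut at about 23% in these data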;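 further: signal is peak over basal fluorescence ratio across the kinetic read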
CHRM5 PAM = positive allosteric modulators of human muscarinic M5 receptor | CHO-K1 hM5, Fluo-8 calcium, ACh EC20 PAM; 0% = ACh EC20, 100% = ACh EC100 | activation, % at 3 µM | 0.3% of 360,000 active | AID 624038;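 active means activation above the run cutoff, the mean activation of all test compounds plus 3 SD, cut at about 18% in these data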
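Replicates: One well per compound, no replicates | System: Human M5 receptor in CHO-K1 cells | Benchmarks: Low control EC20 acetylcholine (0%), high control EC100 acetylcholine (100%) | Probe or stimulus: Acetylcholine, EC20 level | Times: Fluo-8 loading 80 min at 37 °C plus 30 min room temperature | Signal: Intracellular calcium via Fluo-8 fluorescence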
M5 antag = antagonists of human muscarinic M5 receptor (CHRM5) | 0.59% of 360,000 active | inhibition, % at 3 µM | CHO-hM5 cells, Fluo-8 calcium fluorescence, ACh EC80 | P08912;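 active means inhibition above a per-plate cutoff, the mean of that plate's test compounds plus 3 SD, cut at about 27% in these data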;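 further: 0% = acetylcholine EC80 with DMSO and 100% = DMSO without agonist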
Starred values were filed as active, the others as inactive.

SMILES	M4 ag	M4 antag	M4 PAM	CHRM5 agonist	CHRM5 PAM	M5 antag
Cc1n[nH]c(C)c1S(=O)(=O)N(C)Cc1ccco1	0	-4	3	0	0	5
O=C(N/N=C\c1c(O)ccc2ccccc12)c1ccc(O)cc1	3	-5	-5	2	2	7
CCCCOc1cc(NCc2ccccc2)c2ncn(C(C)C)c2c1	11	-23	29*	13	13	8
O=C1NC2(CCCCCC2)N=C1c1ccc(Br)cc1	0	35*	17	4	3	-9
Cc1ccc(NC(=O)C2(C)CCN2Cc2csc3ccccc23)cc1 (stereo unspecified)	-1	46*	-14	-4	-18	7
COCCNC(=O)C1(C)CCN(C(=O)c2ccc(OC)c(F)c2)C1 (stereo unspecified)	0	7	-1	1	-4	3
O=C(CN1CCCC1)NC(=O)NC1CCCC1	0	1	-1	0	7	-2
CCN(CC)c1ccc(S(=O)(=O)N2CCOCC2)cc1NC(=O)COC(=O)/C=C/c1ccccc1	19	10	-13	-3	-37	20
NC(=O)COC(=O)c1ccc(S(=O)(=O)NCc2ccco2)cc1	1	-11	20*	-1	8	10
C=CCn1nnnc1SCC(=O)Nc1cccc(C(F)(F)F)c1	2	-11	7	2	6	-9
CCn1cc([N+](=O)[O-])c(C(=O)N2N=C(c3ccc4ccccc4c3)CC2c2ccccc2O)n1 (stereo unspecified)	6	10	1	-1	6	6
CN1CCN(NC(=O)C23CC4CC(CC(C4)C2)C3)CC1	1	-8	7	-2	9	-10
COc1ccc(C2CC(=O)c3cnn(-c4nc(C)cc(C)n4)c3C2)cc1OC (stereo unspecified)	6	24	11	7	44*	20
CCOCCCNC(=O)C(NC(=O)Cc1cccs1)c1ccc(C)cc1 (stereo unspecified)	0	-4	21*	2	6	9
CC(C)NC(=O)COc1ccc(S(=O)(=O)N(C)Cc2ccccc2)cc1	5	-3	-13	4	0	-4
O=C(NCc1ccccn1)c1ccc(-c2ccccc2)cc1	2	-6	1	2	2	-26
COc1ccc(Cn2cc(F)c(=O)n(C)c2=O)cc1[N+](=O)[O-]	1	-7	0	3	18*	-9
O=C(NCc1ccccc1)NCC12CC3CC(CC(C3)C1)C2	17	-4	-10	9	-15	15
CS(=O)(=O)N1CCN(c2ccc([N+](=O)[O-])c3cccnc23)CC1	2	35*	21	1	3	-3
Cc1cccc(NC(=O)Cc2nc(-c3c[nH]c(C(=O)N4CCCC4)c3)cs2)c1	11	-7	4	5	2	-4
O=[N+]([O-])c1ccc(Cn2cc(-c3cccc(C(F)(F)F)c3)nn2)cc1	2	2	8	-3	-12	6
COc1cc(NC(=O)CCS(=O)(=O)c2ccc3c(c2)n(C)c(=O)c(=O)n3C)cc(OC)c1	-3	4	-7	0	0	0
CCCCN1C(=O)/C(=C/C=C2/CC(C)(C)CN2C)SC1=S	34*	25	-11	47*	-15	36*
COc1cccc(NC(=O)CCNC(=O)N2CC(=O)Nc3ccccc32)c1	0	2	-1	-1	11	-14
c1ccc(C(c2ccccc2)c2noc(CN3CCN(CC4CC4)CC3)n2)cc1	1	31*	-24	-18	-33	24
SMILES	M4 ag	M4 antag	M4 PAM	CHRM5 agonist	CHRM5 PAM	M5 antag
CNc1ccc(C(=O)OCC(=O)Nc2ccnn2C(C)C)cc1[N+](=O)[O-]	1	-7	9	2	7	-3
COc1ccc2cc(C(=O)C3CCCN(C(=O)Cc4c(C)noc4C)C3)ccc2c1 (stereo unspecified)	3	-7	5	2	5	8
O=C(Nc1ccccc1C(=O)O)c1cccc(NC(=O)c2ccc(Br)o2)c1	-1	-7	18*	4	0	-5
CCN(CC)C(=O)C1CCCN(C(=O)c2cc(COc3ccc4ncccc4c3)on2)C1 (stereo unspecified)	18	-12	-10	3	-16	8
COC(=O)Cn1c(=O)n(CCc2ccccc2)c(=O)c2c3c(sc21)CCCC3	-3	30*	-32	-8	-16	22
NNC1=N[C@H]2CS(=O)(=O)C[C@H]2S1	1	-5	24*	-1	9	-2
Cc1cccc(N2C(=O)N3[C@H](c4ccc(F)cc4)[C@@H]4C(=O)N(C5CCCCC5)C(=O)[C@@H]4[C@]3(Cc3ccc(Cl)cc3)C2=O)c1	1	5	6	0	13	4
O=C(NC(=S)Nc1ccc(CN2CCCCC2)cc1)c1cccc(OCc2ccccc2)c1	7	39*	-27	-17	-33	48*
CC(=O)OCC(=O)[C@@]1(O)CC[C@H]2[C@@H]3CCC4=CC(=O)C=C[C@]4(C)[C@@]3(Cl)[C@@H](Cl)C[C@@]21C	0	3	3	43*	-18	9
Cc1ccc(/C=N/NC(=O)c2nnn(-c3nonc3N)c2-c2cccs2)cc1	10	-1	10	30*	13	2
NC(=O)c1ccsc1NC(=O)CCS(=O)(=O)c1ccc(F)cc1	7	4	-7	5	-10	13
CNCCC=C1c2ccccc2CCc2ccccc21	7	67*	-17	0	-19	93*
O=C(COC(=O)CNC(=O)c1ccc(Br)o1)Nc1ccc2c(c1)OCCO2	2	16	-5	4	0	0
Cc1ccc(S(=O)(=O)N(C)c2ccc(OCC(=O)Nc3nc4ccccc4s3)cc2)cc1	10	21	-13	0	-16	31*
CCc1nnc(NC(=O)c2cc(-c3ccccn3)nc3ccccc23)s1	1	-2	19*	5	2	5
